Consider nine compounds from ChEMBL document CHEMBL1134284, “The biological effects of structural variation at the meta position of the aromatic rings and at the end of the alkenyl chain in the alkenyldiarylmethane series of non-nucleoside reverse transcriptase inhibitors” (J Med Chem, 2001).

For series [1], the target named is Human immunodeficiency virus type 1 reverse transcriptase (Human immunodeficiency virus 1, UniProt Q72547). Nature of the series: Inhibitory activity against HIV-1 Reverse Transcriptase with rCdG as the template primer. In a few lines:
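Cell-free assay with purified recombinant HIV-1 RT (p66/p51 dimer). Activity measured as [32P]GTP incorporation into the poly(rC)/oligo(dG) homopolymer template/primer. IC50 is reported as inhibition of enzyme activity.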

The test system of series [2] is Human immunodeficiency virus type 1 (RF/HAT ISOLATE). Nature of the series: Inhibitory concentration for cytopathicity of HIV-1RF in CEM-SS cells. Type of series: functional, organism-based. The conditions noted are these: Human immunodeficiency virus 1, RF. In a few lines: (§1)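 CEM-SS cells kept in RPMI 1640 with 10% heat-inactivated FBS, 2 mM glutamine, penicillin/streptomycin. Microtiter assay with cytopathic HIV-1 RF, or mock infection for toxicity. Viability read by MTS/phenazine ethosulfate reduction (absorbance 490 nm) 6 days after infection. […] Triplicate.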
In general terms: Protection from cytopathic effect is a common read-out in antiviral testing.

Series [3] is described as follows: Ratio of CC50/EC50 was determined. Type of series: cell-based. The conditions noted are these: human, CEM-SS cells; read-out: TI. In outline:
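HIV-1 RF–infected CEM-SS cells (RPMI 1640, 10% heat-inactivated FBS, 2 mM glutamine, penicillin/streptomycin), plus mock-infected CEM-SS in parallel. Cell killing and viability were read by MTS/phenazine ethosulfate reduction at 490 nm 6 days after infection. […] Index = CC50 ÷ EC50. Triplicate tests.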

Series [4] deals with CEM-SS. The series can be described thus: Concentration required for cytotoxicity against mock infected CEM-SS cells. The conditions noted are these: Homo sapiens. The series is classed as functional. In a few lines: as §1
The test system of series [5] is CEM-SS. The series can be described thus: Inhibitory concentration for cytopathicity of HIV-1RF in CEM-SS cells; Not active. The series is classed as functional, cell-based, Homo sapiens. In a few lines: as §1

For orientation: IC50 means the concentration needed to halve the response being measured. Read a low IC50 as greater potency in that assay. One may read the EC50 as the midpoint of the concentration-response curve. For orientation: CC50 means the concentration giving 50% cytotoxicity. In turn, `CCCOC(=O)CCCC=C(c1cc(Cl)c(OC)c(C(=O)OC)c1)c1cc(Cl)c(OC)c(C(=O)OC)c1` returned an IC50 in series [1] of 8300 nM. This compound also registered an EC50 in series [2] of 1290 nM. Besides, the selectivity ratio in series [3] was 10.8. The compound also came in with a CC50 in the series with CEM-SS [4] of 13.9 µM.
As to `COC(=O)c1cc(C(=CCCCC(=O)N2CCCCC2)c2cc(Cl)c(OC)c(C(=O)OC)c2)cc(Cl)c1OC`, the IC50 in series [1] is > 100000 nM. Moreover, in the series with CEM-SS [5], the EC50 result is recorded as “Not Active”. This compound also had a CC50 with CEM-SS [4] of 3.59 µM.
In the case of `CCCCCC=C(c1cc(C(=O)OC)c(OC)c(C(F)(F)F)c1)c1cc(C(=O)OC)c(OC)c(C(F)(F)F)c1`, the EC50 result in the series on CEM-SS [5] was “Not Active”. Further, in the series with CEM-SS [4], half-maximal cytotoxicity (CC50) was put at 106 µM.
Compound `CCCCCC=C(c1cc(C)c(OC)c(C(=O)OC)c1)c1cc(C)c(OC)c(C(=O)OC)c1` displayed an IC50 in series [1] of 1000 nM. This compound showed an EC50 in series [2] of 6800 nM. Further, the selectivity ratio in series [3] turned out to be 2.5. This compound came in with a CC50 with CEM-SS [4] of 17.2 µM.
Consider `COC(=O)c1cc(C(=CCCNC(=O)OCC(C)C)c2cc(C)c(OC)c(C(=O)OC)c2)cc(C)c1OC`, for which the IC50 in series [1] amounted to 2950 nM. This compound also showed an EC50 in series [2] of 760 nM. The selectivity ratio in series [3] stood at 6.73. It took 5.13 µM to reach half-maximal cytotoxicity with CEM-SS [4] (CC50).
On to `COC(=O)c1cc(C(=CCCNC(C)=O)c2cc(Cl)c(OC)c(C(=O)OC)c2)cc(Cl)c1OC`, for which the IC50 in series [1] is > 100000 nM. Also, in the series on CEM-SS [5], the EC50 result is recorded as “Not Active”. In the series on CEM-SS [4], this compound gave a CC50 of 19.1 µM.
`CCOC(=O)NCCC=C(c1cc(C)c(OC)c(C(=O)OC)c1)c1cc(C)c(OC)c(C(=O)OC)c1`: the half-maximal inhibitory concentration (IC50) in series [1] was found to be 16 nM. This compound showed an EC50 in series [2] of 670 nM. Further, the selectivity ratio in series [3] was found to be 5.34. Moreover, half-maximal cytotoxicity in the series with CEM-SS [4] (CC50) was put at 3.59 µM.
`CCCOC(=O)CCCC=C(c1cc(C)c(OC)c(C(=O)OC)c1)c1cc(C)c(OC)c(C(=O)OC)c1` came in with an IC50 in series [1] of 29700 nM. Besides, it took 1290 nM to reach a half-maximal effect in series [2] (EC50). Moreover, the selectivity ratio in series [3] worked out at 4.2. Also, the CC50 in the series on CEM-SS [4] amounted to 5.4 µM.
Take `CCOC(=O)NCCC=C(c1cc(Cl)c(OC)c(C(=O)OC)c1)c1cc(Cl)c(OC)c(C(=O)OC)c1`: the IC50 in series [1] amounted to 1930 nM. This compound also returned an EC50 in series [2] of 710 nM. The selectivity ratio in series [3] turned out to be 17.2. The compound also registered a CC50 in the series with CEM-SS [4] of 12.2 µM.
